Assay results from ChEMBL document CHEMBL4689842, “EUbOPEN Chemogenomics Library wave 1” (2021).

System: HEK-293T
Experiment: Multiplex assay against HEK293T;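 for Population Tubulin-Different-Phenotype (%): share of the cells with healthy nuclei that show this phenotype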
Format: toxicity, cell-based
Details: human
How it was run: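 Imaging took place on a CQ1 microscope at 37°C and 5% CO2 once compound had been added to live cells stained at seeding with Hoechst33342, BioTracker Green Microtubule Cytoskeleton Dye, MitoTracker Red and Annexin V Alexa Fluor 680. CellPathfinder machine-learning gating classed cells as Hoechst high-intensity objects or normal cells, classed normal cells as having healthy, pyknosed or fragmented nuclei, and classed pyknosed cells as mitotic or apoptotic. Tubulin, mitochondrial-mass and membrane-permeability phenotypes are per cents of the healthy-nucleus cells.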

[1] = 12 h, 1 µM, compound concentration 1 uM, replicate 1
[2] = 12 h, 1 µM, compound concentration 1 uM, replicate 2
[3] = 12 h, 10 µM, compound concentration 10 uM, replicate 1
[4] = 12 h, 10 µM, compound concentration 10 uM, replicate 2
[5] = 24 h, 1 µM, compound concentration 1 uM, replicate 1
[6] = 24 h, 1 µM, compound concentration 1 uM, replicate 2
[7] = 24 h, 10 µM, compound concentration 10 uM, replicate 1
[8] = 24 h, 10 µM, compound concentration 10 uM, replicate 2
[9] = 48 h, 1 µM, compound concentration 1 uM, replicate 1
[10] = 48 h, 1 µM, compound concentration 1 uM, replicate 2
[11] = 48 h, 10 µM, compound concentration 10 uM, replicate 1
[12] = 48 h, 10 µM, compound concentration 10 uM, replicate 2

## CN(c1cc(C(F)(F)F)nc(OCCC(=O)O)n1)c1cccc2c1CCC2
[1]
  Population Apoptotic (%): 44%
  Population Fragmented Nuclei (%): 21%
  Population Healthy Nuclei (%): 34%
  Population Hoechst High Intensity Objects (%): 14%
  Population Membrane Permeable-Phenotype (%): 3%
  Population Mitochondria Different-Phenotype (%): 67%
  Population Mitotic Cells (%): 55%
  Population Normal (%): 85%
  Population Pyknosed Nuclei (%): 44%
  Population Tubulin-Different-Phenotype (%): 29%
  Total Cell Count: 189
[2]
  Population Apoptotic (%): 12%
  Population Fragmented Nuclei (%): 4%
  Population Healthy Nuclei (%): 49%
  Population Hoechst High Intensity Objects (%): 4%
  Population Membrane Permeable-Phenotype (%): 8%
  Population Mitochondria Different-Phenotype (%): 15%
  Population Mitotic Cells (%): 87%
  Population Normal (%): 95%
  Population Pyknosed Nuclei (%): 46%
  Population Tubulin-Different-Phenotype (%): 14%
  Total Cell Count: 193
[3]
  Population Apoptotic (%): 37%
  Population Healthy Nuclei (%): 49%
  Population Hoechst High Intensity Objects (%): 16%
  Population Membrane Permeable-Phenotype (%): 1%
  Population Mitochondria Different-Phenotype (%): 69%
  Population Mitotic Cells (%): 62%
  Population Normal (%): 83%
  Population Pyknosed Nuclei (%): 41%
  Population Tubulin-Different-Phenotype (%): 28%
  Total Cell Count: 223
[4]
  Population Apoptotic (%): 8%
  Population Fragmented Nuclei (%): 8%
  Population Healthy Nuclei (%): 42%
  Population Hoechst High Intensity Objects (%): 2%
  Population Membrane Permeable-Phenotype (%): 6%
  Population Mitochondria Different-Phenotype (%): 14%
  Population Mitotic Cells (%): 91%
  Population Normal (%): 97%
  Population Pyknosed Nuclei (%): 49%
  Population Tubulin-Different-Phenotype (%): 9%
  Total Cell Count: 233
[5]
  Population Apoptotic (%): 34%
  Population Fragmented Nuclei (%): 18%
  Population Healthy Nuclei (%): 30%
  Population Hoechst High Intensity Objects (%): 11%
  Population Membrane Permeable-Phenotype (%): 1%
  Population Mitochondria Different-Phenotype (%): 53%
  Population Mitotic Cells (%): 65%
  Population Normal (%): 88%
  Population Pyknosed Nuclei (%): 51%
  Population Tubulin-Different-Phenotype (%): 32%
  Total Cell Count: 193
[6]
  Population Apoptotic (%): 21%
  Population Fragmented Nuclei (%): 8%
  Population Healthy Nuclei (%): 65%
  Population Hoechst High Intensity Objects (%): 4%
  Population Membrane Permeable-Phenotype (%): 10%
  Population Mitochondria Different-Phenotype (%): 13%
  Population Mitotic Cells (%): 78%
  Population Normal (%): 95%
  Population Pyknosed Nuclei (%): 25%
  Population Tubulin-Different-Phenotype (%): 28%
  Total Cell Count: 250
[7]
  Population Apoptotic (%): 33%
  Population Fragmented Nuclei (%): 12%
  Population Healthy Nuclei (%): 50%
  Population Hoechst High Intensity Objects (%): 11%
  Population Membrane Permeable-Phenotype (%): 4%
  Population Mitochondria Different-Phenotype (%): 37%
  Population Mitotic Cells (%): 66%
  Population Normal (%): 88%
  Population Pyknosed Nuclei (%): 37%
  Population Tubulin-Different-Phenotype (%): 22%
  Total Cell Count: 256
[8]
  Population Apoptotic (%): 9%
  Population Fragmented Nuclei (%): 2%
  Population Healthy Nuclei (%): 68%
  Population Hoechst High Intensity Objects (%): 3%
  Population Membrane Permeable-Phenotype (%): 3%
  Population Mitochondria Different-Phenotype (%): 11%
  Population Mitotic Cells (%): 90%
  Population Normal (%): 96%
  Population Pyknosed Nuclei (%): 29%
  Population Tubulin-Different-Phenotype (%): 19%
  Total Cell Count: 291
[9]
  Population Apoptotic (%): 45%
  Population Fragmented Nuclei (%): 21%
  Population Healthy Nuclei (%): 36%
  Population Hoechst High Intensity Objects (%): 16%
  Population Membrane Permeable-Phenotype (%): 1%
  Population Mitochondria Different-Phenotype (%): 22%
  Population Mitotic Cells (%): 54%
  Population Normal (%): 83%
  Population Pyknosed Nuclei (%): 41%
  Population Tubulin-Different-Phenotype (%): 24%
  Total Cell Count: 228
[10]
  Population Apoptotic (%): 7%
  Population Fragmented Nuclei (%): 7%
  Population Healthy Nuclei (%): 84%
  Population Hoechst High Intensity Objects (%): 3%
  Population Membrane Permeable-Phenotype (%): 10%
  Population Mitochondria Different-Phenotype (%): 4%
  Population Mitotic Cells (%): 92%
  Population Normal (%): 96%
  Population Pyknosed Nuclei (%): 8%
  Population Tubulin-Different-Phenotype (%): 21%
  Total Cell Count: 472
[11]
  Population Apoptotic (%): 36%
  Population Fragmented Nuclei (%): 15%
  Population Healthy Nuclei (%): 56%
  Population Hoechst High Intensity Objects (%): 6%
  Population Membrane Permeable-Phenotype (%): 1%
  Population Mitochondria Different-Phenotype (%): 14%
  Population Mitotic Cells (%): 63%
  Population Normal (%): 93%
  Population Pyknosed Nuclei (%): 27%
  Population Tubulin-Different-Phenotype (%): 11%
  Total Cell Count: 351
[12]
  Population Apoptotic (%): 10%
  Population Fragmented Nuclei (%): 5%
  Population Healthy Nuclei (%): 83%
  Population Hoechst High Intensity Objects (%): 2%
  Population Membrane Permeable-Phenotype (%): 4%
  Population Mitochondria Different-Phenotype (%): 3%
  Population Mitotic Cells (%): 89%
  Population Normal (%): 97%
  Population Pyknosed Nuclei (%): 11%
  Population Tubulin-Different-Phenotype (%): 12%
  Total Cell Count: 593
